Consider seven molecules from PubChem BioAssay.

The inhibition is the drop in the measured response relative to a control, in per cent.

Active and inactive are the calls of the source.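 Rule for the calls, unless noted: active = inhibition at or above 50% relative to wild type and mutant plate controls; inactive = inhibition below 50%.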

Assay [1] can be described thus: inhibitors of TNFa-induced NFkB p65 translocation, primary screen, imaging, HUVEC, MLSMR starter and 10KST1 sets (AID 438;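 active = inhibition above 20% together with a positive visual image hit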;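 note: compound added about 3h40 before a 20 min TNFalpha stimulation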;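 for inhibition: signal is the nuclear over cytoplasmic p65 intensity ratio per well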). The conditions noted are these: HUVEC TNFa-induced p65 nuclear translocation; cell count: measured here: nuclei count (cytotoxicity indicator), at 2.08 µM; inhibition: at 2 µM, stronger effect = higher value, 0% TNFa-plus-vehicle, 100% no-TNFa wells.
Assay [2] in a line: endothelial E-selectin expression blockers – imaging, HUVEC, immunofluorescence, MLSMR starter and 10KST1 sets, primary screen (AID 487;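 active = visually confirmed hit in the image check and inhibition above 20%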;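 for inhibition: signal is fraction of cell area covered by stained E-selectin grains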;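 for nuclei count: 100% = median nuclei count of all wells on the same plate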). The conditions noted are these: HUVEC TNFalpha-induced E-selectin immunofluorescence imaging, at 2 µM; inhibition: stronger effect = higher value; nuclei count: measured here: cell number, toxicity.
The nature of assay [3]: Primary imaging screen for DUSP6 inhibitors that restore phospho-Erk in transfected HeLa cells, chemical complementation (AID 609;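 active = compounds giving at least 50% inhibition in the cell-based MKP-3 phosphatase rescue imaging test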;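 for inhibition: phospho-Erk level distribution per well compared with pooled transfected vehicle control wells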). The conditions noted are these: HeLa MKP-3 transfected, phospho-Erk imaging KS statistic, at 10 µM, cells stimulated with TPA for 15 min.
The target in assay [4] is Dual specificity protein phosphatase 6 (Homo sapiens) (UniProt Q16828). The assay is described as above. The conditions noted are these: HeLa MKP-3 transfected, phospho-Erk imaging KS statistic; at 10 µM; stronger effect = higher value; cells stimulated with TPA for 15 min.
The target of assay [5] is Voltage-gated potassium channel subunit beta-2 (Rattus norvegicus) (UniProt P62483). Briefly: inhibitors of rat Kvbeta2 reductase activity – biochemical, NADPH fluorescence, primary screen (AID 622;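 active = fluorescence slope higher than the sample average by over 3 SD, cut at about -0.22 in these data, passing the limit was not always enough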;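 note: slope of raw intensity against log time taken from 70 to 1610 s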). Particulars: recombinant KvBeta, 4-cyanobenzaldehyde reduction, at 10 µM, stronger effect = higher value.
The target is the same in assay [6]. In words: enhancers of rat Kvbeta2 NADPH turnover – biochemical, NADPH fluorescence, primary screen (AID 623;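 active = NADPH fluorescence slope more negative than the mean of all samples by about 3 SD, 99.7% confidence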;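 note: fluorescence intensity change per second fitted from 20 to 320 s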). Particulars: Recombinant KvBeta, NADPH fluorescence decrease slope, 10 min; at 10 µM; stronger effect = lower value.
For assay [7], the target named is Muscarinic acetylcholine receptor M4 (Homo sapiens) (UniProt P08173). Briefly: M4-linked GIRK flux change, two-sided – cell-based, HEK293 M4/GIRK, thallium flux, BTC-AM, M4 allosteric agonist project, primary screen (AID 625;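 active = fluorescence slope after compound addition differing from the mean of all tested samples at 99.7% confidence, mostly higher but some lower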;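 note: thallium influx through GIRK channels coupled to M4 in HEK293 cells with BTC-AM dye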). The conditions noted are these: at 10 µM, actives lie on both sides. In a few lines:
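Material: M4/GIRK1/GIRK2 stable HEK293 cell line. Medium: pH 7.3 thallium assay buffer. Dosing: single compound concentration, 10 µM final. Schedule: 1 h dye loading, 2 min kinetic read. Measured by: kinetic fluorescence with BTC-AM dye. Read-out: post-addition slope, 15–24 s, of baseline-normalized fluorescence. Benchmarks: carbachol and DMSO controls.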

Assay [8] in a line: inhibitors of larval lipid processing in zebrafish, primary screen, whole organism, PED6 fluorescence, gall bladder and intestine (AID 686;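 active = a full or partial loss of lipid-probe fluorescence in the fish gall bladder, intestine or both, judged by eye; inactive = no fluorescence loss, or compound toxic to the fish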;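 note: larvae 5 to 7 days old with five fish per well; signal comes from phospholipase A2 cleavage of quenched PED6 carried via bile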). Particulars: Zebrafish larvae PED6 lipid processing, fluorescence scoring; screened at 20 µM (by protocol). In a few lines: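 System: live zebrafish larvae aged 5-7 days, whole organism; measure: graded gall bladder and intestinal fluorescence inhibition per well; incubation: overnight exposure; reagent: ingested quenched lipid PED6 at 100 nM; signal: By-eye fluorescence microscopy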

The nature of assay [9]: loss of swimming-algae plug formation – whole organism, Chlamydomonas reinhardtii, WT vs cilia-less mutant, absorbance, 96-well, primary screen (AID 463189).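 Note: 0% = wild type cc124 cells in DMSO and 100% = ciliumless bld1 mutant cells.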 The conditions noted are these: Chlamydomonas reinhardtii gravitaxis, OD600 absorbance, 2 days; at 10 µM; stronger effect = higher value.
Where [10] appears, read: measured here: cell density z-score.
The mark [11] stands for this setting: measured here: nuclear c-Myc green intensity z-score.
The mark [12] stands for this setting: measured here: nuclear pErk red intensity z-score, stronger effect = higher value.

Sequence of Dual specificity protein phosphatase 6 (Homo sapiens) (Q16828 whole entry, looked up): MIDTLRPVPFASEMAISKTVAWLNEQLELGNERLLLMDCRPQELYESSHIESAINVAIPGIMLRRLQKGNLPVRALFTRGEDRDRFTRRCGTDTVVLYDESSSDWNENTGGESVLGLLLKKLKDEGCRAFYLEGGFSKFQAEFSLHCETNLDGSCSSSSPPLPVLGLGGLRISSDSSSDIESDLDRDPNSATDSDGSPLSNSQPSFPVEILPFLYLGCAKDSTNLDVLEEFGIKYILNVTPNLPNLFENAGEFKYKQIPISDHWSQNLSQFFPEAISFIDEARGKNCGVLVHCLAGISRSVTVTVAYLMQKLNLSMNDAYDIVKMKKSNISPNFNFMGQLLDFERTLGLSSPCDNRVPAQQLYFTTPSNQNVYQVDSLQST
Sequence of Voltage-gated potassium channel subunit beta-2 (Rattus norvegicus) (P62483 whole entry, looked up): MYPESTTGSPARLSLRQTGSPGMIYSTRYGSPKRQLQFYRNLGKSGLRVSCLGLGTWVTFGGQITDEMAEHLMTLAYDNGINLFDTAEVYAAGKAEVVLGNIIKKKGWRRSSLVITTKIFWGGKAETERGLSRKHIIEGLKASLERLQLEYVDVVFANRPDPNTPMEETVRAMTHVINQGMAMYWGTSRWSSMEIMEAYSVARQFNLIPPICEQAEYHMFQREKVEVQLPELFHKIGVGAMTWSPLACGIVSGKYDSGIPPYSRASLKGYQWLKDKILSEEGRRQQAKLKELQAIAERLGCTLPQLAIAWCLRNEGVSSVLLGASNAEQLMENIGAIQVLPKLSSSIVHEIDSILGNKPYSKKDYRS
Sequence of Muscarinic acetylcholine receptor M4 (Homo sapiens) (P08173 whole entry, looked up): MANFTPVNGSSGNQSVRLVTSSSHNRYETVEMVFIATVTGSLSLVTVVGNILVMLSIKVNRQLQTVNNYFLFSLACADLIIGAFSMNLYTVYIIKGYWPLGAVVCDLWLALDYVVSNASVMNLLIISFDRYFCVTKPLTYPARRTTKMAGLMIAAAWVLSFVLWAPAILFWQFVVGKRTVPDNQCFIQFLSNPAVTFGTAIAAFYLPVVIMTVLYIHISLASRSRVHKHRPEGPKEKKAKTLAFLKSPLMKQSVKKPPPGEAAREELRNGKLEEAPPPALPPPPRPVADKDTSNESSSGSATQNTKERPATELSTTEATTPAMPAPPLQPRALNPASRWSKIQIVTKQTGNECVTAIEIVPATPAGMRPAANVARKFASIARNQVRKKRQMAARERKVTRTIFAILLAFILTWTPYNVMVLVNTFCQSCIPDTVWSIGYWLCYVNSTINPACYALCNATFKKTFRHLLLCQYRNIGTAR

On to `COC(=O)c1ccc(C2/C(=C(\O)c3cccc(OC)c3)C(=O)C(=O)N2CCCN(C)C)cc1` (stereo unspecified), for which the cell count in [1] worked out at 632. In addition, the inhibition in [1] was -19.7% (inactive); in assay [2], -82.8% (inactive); in [4], 7.21% (inactive); in assay [9], 20.5% (inactive). Moreover, in assay [2], the nuclei count amounted to 145%. Besides, the z-score in assay [3] (setting [10]) is 0.797; in assay [3] (setting [11]), -1.05; in assay [3] (setting [12]) it was -0.8. The values for the fluorescence slope in assay [5] and in assay [7] were -0.524 (inactive) and 0.006 (inactive), respectively. Besides, the NADPH fluorescence slope in assay [6] is -1.5e-05 (inactive). In assay [8], the call was inactive.

Take `O=C(O)CCc1nn2cc(-c3ccccc3)nc2[nH]c1=O`: the cell count in [1] stood at 580. In addition, the inhibition is 3% (inactive) in [1], -147% (inactive) in assay [2], -7.93% (inactive) in assay [4] and -5.8% (inactive) in [9]. The molecule further showed a nuclei count in assay [2] of 170%. Moreover, the z-score is 0.555 in assay [3] (setting [10]), -0.659 in assay [3] (setting [11]) and -0.476 in assay [3] (setting [12]). Moreover, the values for the fluorescence slope in assay [5] and in [7] were -0.00517 (active) and 0.00553 (inactive), respectively. For the same molecule, the NADPH fluorescence slope in assay [6] was 2.1e-06 (inactive). For the same molecule, the result in assay [8] was inactive.

Regarding `CN(CCCCCNC(=O)/C=N/O)Cc1ccccc1`, in [1], the cell count is 661. Besides, the inhibition was -11.4% (inactive) in [1], -47.5% (inactive) in assay [2], 5.35% (inactive) in [4] and 27.9% (inactive) in assay [9]. The molecule further registered a nuclei count in assay [2] of 99.4%. For the same molecule, the z-score in assay [3] (setting [10]) was -0.0258; in assay [3] (setting [11]), 0.279; in assay [3] (setting [12]), -0.452. The fluorescence slope was -0.537 (inactive) in assay [5] and 0.00725 (inactive) in [7]. Further, the NADPH fluorescence slope in [6] was -6.5e-05 (inactive). The molecule was called inactive in assay [8].

Turning to `CCc1nc(N2CCCC2)c(C#N)c2c1CCCC2`, the cell count in assay [1] turned out to be 422. Besides, the inhibition in assay [1] was 2.1% (inactive); in assay [2], -71.3% (inactive); in [4] it was -6.59% (inactive); in assay [9], -11.4% (inactive). In assay [2], this molecule returned a nuclei count of 118%. For the same molecule, the z-score in [3] (setting [10]) was -1.3; in assay [3] (setting [11]), 0.104; in assay [3] (setting [12]) it was 0.215. Besides, the results for the fluorescence slope in assay [5] and in assay [7] were -0.506 (inactive) and 0.00476 (inactive), respectively. Also, the NADPH fluorescence slope in assay [6] is 3e-05 (inactive). For the same molecule, the result in assay [8] was inactive.

`CCOC(=O)c1ccc(NC(=O)COc2ccccc2OC)cc1`: the cell count in [1] was 668. Further, the inhibition in assay [1] was -1.6% (inactive); in [2], 26.3% (inactive); in assay [4], 33.3% (inactive); in assay [9], -9.5% (inactive). Also, in [2], the nuclei count stood at 179%. The z-score in [3] (setting [10]) was 1.9; in [3] (setting [11]) it was 0.486; in [3] (setting [12]) it was -1.19. Further, the fluorescence slope in [5] is -0.465 (inactive); in assay [7], 0.00666 (inactive). Also, in [6], the NADPH fluorescence slope was -0.000105 (inactive). Further, the call in assay [8] was inactive.

As to `N#Cc1nc(COc2ccc(Br)cc2)oc1N1CCN(Cc2ccccc2)CC1`, the cell count in [1] stood at 444. Further, the inhibition was 2% (inactive) in assay [1], -74.5% (inactive) in assay [2], 12.7% (inactive) in assay [4] and 12.9% (inactive) in assay [9]. Further, the nuclei count in [2] was determined as 138%. The z-score in assay [3] (setting [10]) is 0.98; in assay [3] (setting [11]), 0.14; in assay [3] (setting [12]) it was -0.518. In addition, the fluorescence slope in assay [5] is -0.444 (inactive); in assay [7], 0.00951 (inactive). The NADPH fluorescence slope in assay [6] is -2.9e-05 (inactive). Moreover, the result in assay [8] was inactive.

With `Cc1cc(=O)oc(C)c1C(=O)NCC(C)C`, the cell count in [1] came to 455. In addition, the inhibition was -2.1% (inactive) in assay [1], -11.5% (inactive) in assay [2], 23.8% (inactive) in [4] and -17.5% (inactive) in assay [9]. In assay [2], the nuclei count came out at 98.2%. The z-score in assay [3] (setting [10]) is -0.875; in assay [3] (setting [11]), 2.27; in assay [3] (setting [12]), -0.541. The results for the fluorescence slope in [5] and in assay [7] were -0.432 (inactive) and 0.00519 (inactive), respectively. Also, in assay [6], the NADPH fluorescence slope was -5.9e-06 (inactive). The call in assay [8] was inactive.
